Experimental data from different studies.
Target: Serine/threonine-protein kinase pim-2 (PIM2, Homo sapiens, UniProt Q9P1W9)

C#Cc1cc(-c2cc(Nc3nc(N[C@@H](C)c4ccc(F)cn4)ncc3Cl)n[nH]2)ccc1C=O
inhibition (enzyme activity; inhibitor; 0.2 µM): 2.74%

C=CC(=O)N1CCC[C@@H](n2nc(-c3ccc(Oc4ccccc4)cc3)c3c(N)ncnc32)C1
inhibition (enzyme activity; inhibitor; 1 µM): 3%

C1=C/COCc2cc(ccc2OCCN2CCCC2)Nc2nccc(n2)-c2cccc(c2)COC/1
remaining binding (binding; 0.1 µM): 100%

C#Cc1cnc(Nc2ccnc(CO)c2)nc1Nc1ccccc1S(C)(=O)=NC#N (stereo not shown)
remaining signal (cell-free assay; 1 µM): 100%

CC#CC(=O)N1CCC[C@H]1c1nc(-c2ccc(C(=O)Nc3ccccn3)cc2)c2c(N)nccn12
inhibition (enzyme activity; inhibitor; 1 µM): 0%

CCCCC(=O)Nc1ccc(-c2ccc3ncn(CCC)c(=O)c3c2)cn1
remaining binding (binding; competition with immobilised ligand; 0.5 µM): 100%

CN1CCN(C(=O)c2ccc(NC(=O)Nc3ccc(N(C)c4ccnc(Nc5ccc(CS(C)(=O)=O)cc5)n4)cc3)cc2)CC1
remaining binding (binding; 1 µM): 100%

COc1ccc2oc(-c3ccc4nc(N)oc4c3)c/c(=N\c3ccccc3NC(=O)CCN)c2c1
remaining binding (binding; 1 µM): 103%

Cc1ccc(NC(=O)c2ccnc(C(F)(F)F)c2)cc1-c1cc(OCCO)nc(N2CCOCC2)c1
remaining binding (binding; 1 µM): 82%

N#Cc1ccc(NC(=O)Nc2ccccc2)cc1
remaining binding (cell-free assay; competition with immobilised ligand; 25 µM): 100%
